# Results taken from ChEMBL document CHEMBL1154729, “Discovery of novel antitubercular 2,10-dihydro-4aH-chromeno[3,2-c]pyridin-3-yl derivatives” (Eur J Med Chem, 2010).
# System: Mycobacterium tuberculosis
# Assay: Antimycobacterial activity against multidrug-resistant Mycobacterium tuberculosis by agar dilution method
# Format: functional
# Procedure, shortened: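 Agar dilution MIC on Middlebrook 7H11 agar supplemented with OADC, following NCCLS-like procedure; determined in duplicate.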
row,Compound,MIC
1,Cc1ccc2ccc(C(=O)NCC3=C[C@@H]4Oc5ccccc5C(=O)C4=CN3c3ncc(Br)cc3Br)cc2c1,0.61 µM
2,Cc1cccnc1N1C=C2C(=O)c3ccccc3O[C@H]2C=C1CNC(=O)c1ccc(Cl)cc1,3.4 µM
3,Cc1cccnc1N1C=C2C(=O)c3ccccc3O[C@H]2C=C1CNC(=O)c1ccc(F)cc1,7.09 µM
4,COc1ccc(C(=O)NCC2=C[C@@H]3Oc4ccccc4C(=O)C3=CN2c2ncccc2C)cc1,3.44 µM
5,Cc1ccc2ccc(C(=O)NCC3=C[C@@H]4Oc5ccccc5C(=O)C4=CN3c3ncccc3C)cc2c1,0.13 µM
6,O=C(NCC1=C[C@@H]2Oc3ccccc3C(=O)C2=CN1c1ncc(Br)cc1Br)c1cccc(Cl)c1,2.6 µM
7,CC[C@@H](CO)NCCN[C@@H](CC)CO [ETHAMBUTOL],122 µM
8,O=C(NCC1=C[C@@H]2Oc3ccccc3C(=O)C2=CN1c1ncc(Br)cc1Br)c1ccc(Cl)c(Cl)c1,4.91 µM
9,Cc1ccc(C(=O)NCC2=C[C@@H]3Oc4ccccc4C(=O)C3=CN2c2ncccc2C)cc1,1.78 µM
10,Cc1cccnc1N1C=C2C(=O)c3ccccc3O[C@H]2C=C1CNC(=O)c1ccc2ccccc2c1,0.42 µM
11,CCc1ccc(C(=O)NCC2=C[C@@H]3Oc4ccccc4C(=O)C3=CN2c2ncc(Br)cc2Br)cc1,1.3 µM
12,Cc1cccnc1N1C=C2C(=O)c3ccccc3O[C@H]2C=C1CNC(=O)c1ccccc1,3.68 µM
13,NNC(=O)c1ccncc1 [ISONIAZID],45.6 µM
14,CCc1ccc(C(=O)NCC2=C[C@@H]3Oc4ccccc4C(=O)C3=CN2c2ncccc2C)cc1,0.07 µM
15,O=C(NCC1=C[C@@H]2Oc3ccccc3C(=O)C2=CN1c1ncc(Br)cc1Br)c1ccc(Cl)cc1,2.95 µM
16,Cc1cccnc1N1C=C2C(=O)c3ccccc3O[C@H]2C=C1CNC(=O)c1cccc(Cl)c1,1.7 µM
17,O=C(NCC1=C[C@@H]2Oc3ccccc3C(=O)C2=CN1c1ncc(Br)cc1Br)c1ccc2ccccc2c1,5.04 µM
18,CO[C@H]1/C=C/O[C@@]2(C)Oc3c(C)c(O)c4c(O)c(c(/C=N/N5CCN(C)CC5)c(O)c4c3C2=O)NC(=O)/C(C)=C\C=C\[C@H](C)[C@H](O)[C@@H](C)[C@@H](O)[C@@H](C)[C@H](OC(C)=O)[C@@H]1C [RIFAMPIN],3.79 µM

# System: not listed separately
# Assay: Selectivity index, ratio of IC50 for african green monkey Vero cells to MIC for multidrug-resistant Mycobacterium tuberculosis
# Format: functional
row,Compound,Selectivity Index
1,CCc1ccc(C(=O)NCC2=C[C@@H]3Oc4ccccc4C(=O)C3=CN2c2ncccc2C)cc1,1977
